Measurements as given in ChEMBL document CHEMBL5329219, “α-Aminophosphonate inhibitors of metallo-β-lactamases NDM-1 and VIM-2” (RSC Med Chem, 2023).
Calls of active or inactive are those of the source. The calls are words filed in the database; no cut-off is given here.

Tests used:
[1] = test system: HepG2; assay: Cytotoxicity against human HepG2 cells incubated for 24 hrs by resorufin based fluorescence assay; format: toxicity, cell-based; conditions: hepg2, 24 h
Procedure, shortened: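 HepG2 cells grown in DMEM with 10% FBS and 1% penicillin–streptomycin at 37 °C, 5% CO2, seeded for exponential growth. Two-fold serial dilutions of compound added at 0.3% v/v final DMSO for 24 h. PrestoBlue viability read as resorufin fluorescence (544/590 nm). Controls were untreated, DMSO-only and 1% SDS. EC50 from three independent experiments.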

[2] = test system: Bacteria; assay: Inhibition of bacterial metallo-beta-lactamase VIM-2 preincubated for 5 mins followed by nitrocefin addition by spectrophotometer analysis
Procedure, shortened: (§1)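 Purified VIM-2 (0.1 nM) in 50 mM HEPES pH 7.2 with 100 μM ZnCl2, 2.5% DMSO and 400 μg ml−1 BSA, preincubated with inhibitor (twelve concentrations, 0–800 μM) at 25 °C for 5 min. Reaction started with 100 μM nitrocefin and absorbance read at 482 nm. Triplicates; IC50 from initial velocities by log[inhibitor] vs. response fit.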

[3] = target: Metallo-beta-lactamase type 2 (Bacteria) (UniProt C7C422); assay: (§2) Inhibition of bacterial metallo-beta-lactamase NDM-1 preincubated for 5 mins followed by imipenem addition by spectrophotometer analysis
Procedure, shortened: as §1, with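 “NDM-1 (10” for “VIM-2 (0.1”, “imipenem” for “nitrocefin”, “300” for “482”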

[4] = target: Metallo-beta-lactamase type 2 (Bacteria, UniProt C7C422); assay: as §2
Procedure, shortened: as §1, with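 “NDM-1 (10” for “VIM-2 (0.1”, “imipenem” for “nitrocefin”, “300” for “482”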

Metallo-beta-lactamase type 2 (Bacteria), sequence (C7C422 whole entry): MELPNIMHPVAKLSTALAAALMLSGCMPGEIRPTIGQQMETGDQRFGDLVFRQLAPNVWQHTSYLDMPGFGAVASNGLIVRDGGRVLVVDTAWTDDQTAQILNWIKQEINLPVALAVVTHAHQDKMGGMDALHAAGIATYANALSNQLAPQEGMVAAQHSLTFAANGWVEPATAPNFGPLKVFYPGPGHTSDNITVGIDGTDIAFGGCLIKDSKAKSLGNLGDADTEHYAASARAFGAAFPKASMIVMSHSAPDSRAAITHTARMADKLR
Metallo-beta-lactamase type 2, sequence (C7C422 whole entry): as above

For `Cl.O=C(NC(C1CCCCN1)P(=O)(O)O)c1cccs1` (stereo not drawn), the Activity [1] was “Non-Toxic”.

For `Cl.O=C(Cc1cccs1)NC(C1CCCCN1)P(=O)(O)O` (stereo not drawn), the Activity [1] was “Non-Toxic” and the inhibition [2] was “inactive”.

In the case of `Cl.O=C(Cc1cc2ccccc2s1)NC(C1CCCCN1)P(=O)(O)O` (stereo not drawn), the inhibition [3] is reported as “inactive”, the IC50 [4] is reported as 22.4 µM and the Activity [1] is reported as “Non-Toxic”.

For `Cc1[nH]c(=S)sc1CC(=O)NC(C1CCCCN1)P(=O)(O)O` (stereo in doubt; form 2), the inhibition [3] was “inactive” and the inhibition [2] was “inactive”.

`Cc1[nH]c(=S)sc1CC(=O)NC(C1CCCCN1)P(=O)(O)O.Cl` (stereo in doubt; form 1) was tested, and the Activity [1] was “Non-Toxic”.

For `O=C(NC(C1CCCCN1)P(=O)(O)O)c1csc2ccccc12` (stereo in doubt; form 1), the inhibition [3] was “inactive”.

In the case of `O=C(NC(C1CCCCN1)P(=O)(O)O)c1cc2c(s1)CCCC2` (stereo in doubt; form 2), the inhibition [3] is reported as “inactive”.

`Cl.O=C(Cc1csc2ccccc12)NC(C1CCCCN1)P(=O)(O)O` (stereo not drawn) was tested, and the Activity [1] was “Non-Toxic” and the inhibition [2] was “inactive”.

For `Cl.O=C(NC(C1CCCCN1)P(=O)(O)O)c1cc2c(s1)CCCC2` (stereo in doubt; form 1), the Activity [1] was “Non-Toxic”.

For `O=C(NC(C1CCCCN1)P(=O)(O)O)c1scc2c1CCCC2` (stereo in doubt; form 2), the inhibition [3] was “inactive”.

`Cl.O=C(NC(C1CCCCN1)P(=O)(O)O)c1ccsc1` (stereo not drawn) was tested, and the Activity [1] was “Non-Toxic”.

For `O=C(NC(C1CCCCN1)P(=O)(O)O)c1csc2ccccc12` (stereo in doubt; form 2), the inhibition [3] was “inactive”.

For `Cl.O=C(NC(C1CCCCN1)P(=O)(O)O)c1cc2ccccc2s1` (stereo not drawn), the Activity [1] was “Non-Toxic”.

In the case of `Cl.O=C(NC(C1CCCCN1)P(=O)(O)O)c1csc2c1CCCC2` (stereo not drawn), the inhibition [3] is reported as “inactive”, the IC50 [4] is reported as 76 µM and the Activity [1] is reported as “Non-Toxic”.

For `Cc1[nH]c(=S)sc1CC(=O)NC(C1CCCCN1)P(=O)(O)O` (stereo in doubt; form 1), the inhibition [3] was “inactive”.

For `O=C(NC(C1CCCCN1)P(=O)(O)O)c1cc2c(s1)CCCC2` (stereo in doubt; form 1), the inhibition [3] was “inactive”.

With `O=C(NC(C1CCCCN1)P(=O)(O)O)c1scc2c1CCCC2` (stereo in doubt; form 1) the inhibition [3] was “inactive”.

For `Cl.O=C(NC(C1CCCCN1)P(=O)(O)O)c1csc2ccccc12` (stereo in doubt; form 1), the Activity [1] was “Non-Toxic”.

In the case of `Cl.O=C(Cc1ccsc1)NC(C1CCCCN1)P(=O)(O)O` (stereo not drawn), the Activity [1] is reported as “Non-Toxic” and the inhibition [2] is reported as “inactive”.

With `Cl.O=C(NC(C1CCCCN1)P(=O)(O)O)c1scc2c1CCCC2` (stereo in doubt; form 1) the Activity [1] was “Non-Toxic”.
